Calls of active or inactive are those of the source. The rule behind the calls is not given here.
How the values were obtained:
[1] = Metabolic stability in human liver microsomes assessed as clearance at 0.1 uM preincubated for 10 mins followed by NADPH addition and measured upto 60 mins by LC-MS/MS analysis; assay type: ADME, Microsome; settings: 1 h, time <=70 min
Method in brief: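 Microsomes at 0.33 mg/mL in 0.1 M Tris pH 7.4 with 5 mM MgCl2; compound final 0.1 μM (0.01% DMSO, 0.005% BSA). Preincubated 10 min at 37 °C, then started with 1 mM NADPH. Sampled at 0, 7, 17, 30 and 60 min and quenched with cold methanol. Centrifuged, then analysed by LC-MS/MS.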

[2] = target: T1, Signal transducer and activator of transcription 5A (Homo sapiens) (UniProt P42229); assay: Inhibition of STAT5 phosphorylation at Y694 residue in human HCC70 cells at 0.3 to 3 uM after 3 hrs by Western blotting analysis; assay type: cell-based; settings: dose 0.3-3 µM
T1 sequence (whole entry): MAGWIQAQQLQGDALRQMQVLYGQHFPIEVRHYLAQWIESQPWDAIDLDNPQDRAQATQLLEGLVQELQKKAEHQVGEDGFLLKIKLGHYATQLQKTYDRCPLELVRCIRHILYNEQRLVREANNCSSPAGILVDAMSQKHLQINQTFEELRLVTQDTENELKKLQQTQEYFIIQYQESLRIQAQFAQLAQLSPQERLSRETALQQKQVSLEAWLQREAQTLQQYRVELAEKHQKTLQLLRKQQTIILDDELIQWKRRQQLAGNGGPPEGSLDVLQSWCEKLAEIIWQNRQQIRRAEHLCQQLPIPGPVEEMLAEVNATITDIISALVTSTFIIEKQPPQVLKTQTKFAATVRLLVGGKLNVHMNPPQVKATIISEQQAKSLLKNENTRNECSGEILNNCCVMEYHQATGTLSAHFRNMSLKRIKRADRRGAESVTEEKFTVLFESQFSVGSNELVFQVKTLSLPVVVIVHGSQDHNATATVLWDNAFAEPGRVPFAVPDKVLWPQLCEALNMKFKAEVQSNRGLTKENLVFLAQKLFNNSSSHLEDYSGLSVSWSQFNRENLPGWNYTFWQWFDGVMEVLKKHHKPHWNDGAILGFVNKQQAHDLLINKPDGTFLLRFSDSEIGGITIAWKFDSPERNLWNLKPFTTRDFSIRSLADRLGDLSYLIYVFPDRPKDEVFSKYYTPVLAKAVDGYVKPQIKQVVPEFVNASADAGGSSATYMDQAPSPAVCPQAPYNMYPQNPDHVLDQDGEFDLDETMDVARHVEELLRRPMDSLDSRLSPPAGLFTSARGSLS

[3] = target: Signal transducer and activator of transcription 3 (Homo sapiens, UniProt P40763); assay: Inhibition of STAT3 dependent transcriptional activity (unknown origin) expressed in HEK293T cells at 1 to 3 uM after 24 hrs by Dual-luciferase reporter gene assay; assay type: cell-based; settings: dose 1-3 µM
Signal transducer and activator of transcription 3, sequence (P40763 whole entry): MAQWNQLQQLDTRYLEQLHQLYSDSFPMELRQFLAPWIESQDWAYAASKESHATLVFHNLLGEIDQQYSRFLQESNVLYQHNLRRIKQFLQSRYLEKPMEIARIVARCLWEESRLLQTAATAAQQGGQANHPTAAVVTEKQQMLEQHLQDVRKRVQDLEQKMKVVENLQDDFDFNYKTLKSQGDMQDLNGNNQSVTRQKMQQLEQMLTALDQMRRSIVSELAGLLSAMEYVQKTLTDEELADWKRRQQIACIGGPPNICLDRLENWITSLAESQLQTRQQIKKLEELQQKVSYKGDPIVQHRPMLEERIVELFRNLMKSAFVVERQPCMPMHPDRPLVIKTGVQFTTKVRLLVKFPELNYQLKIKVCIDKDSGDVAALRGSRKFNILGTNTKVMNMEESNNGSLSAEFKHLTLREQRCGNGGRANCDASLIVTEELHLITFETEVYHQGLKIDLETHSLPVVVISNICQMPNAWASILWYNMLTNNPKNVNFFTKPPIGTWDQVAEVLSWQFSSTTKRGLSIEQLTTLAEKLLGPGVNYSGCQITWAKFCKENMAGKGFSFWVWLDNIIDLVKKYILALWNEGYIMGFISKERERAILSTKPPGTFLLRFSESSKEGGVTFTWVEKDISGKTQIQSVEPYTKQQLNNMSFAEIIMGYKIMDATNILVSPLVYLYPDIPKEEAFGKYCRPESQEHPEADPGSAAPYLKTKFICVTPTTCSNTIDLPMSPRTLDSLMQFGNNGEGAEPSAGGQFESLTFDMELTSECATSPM
Method in brief: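 HEK-293T cells (2.5×10^4/well) co-transfected with pGL3-STAT3 (seven STAT3 binding-site copies; 50 ng), STAT3C (50 ng) and TK-Renilla (40 ng). After 24 h, treated with vehicle or compound for 24 h. Dual firefly/Renilla luciferase read on a luminometer.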

[4] = Antiproliferative activity against human MDA231-LM2-4175 cells assessed as reduction in cell viability after 72 hrs by CCK8 assay; assay type: functional, cell-based; settings: MDA231-LM2-4175, 72 h
Method in brief: (§1)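 Cells seeded at 1000–8000 per well were grown overnight, then exposed to 0.1–100 μM compound or 0.1% DMSO vehicle for 72 h. CCK-8 was added for 0.5–4 h at 37 °C and absorbance read at 480 nm. Viability = (OD compound − blank)/(OD vehicle − blank) × 100, with medium as blank. IC50 fitted from three independent experiments.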

MCF7 = assay: Antiproliferative activity against human MCF7 cells assessed as reduction in cell viability after 72 hrs by CCK8 assay; assay type: functional, cell-based; settings: MCF7, 72 h; method in brief: as §1
MDA-MB-231 [5] = assay: Antiproliferative activity against STAT3 knocked down human MDA-MB-231 cells assessed as reduction in cell viability; assay type: functional, cell-based
Method in brief: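 MDA-MB-231 cells at 60–70% confluence were transfected with STAT3 siRNA or negative-control siRNA using DharmaFECT. Viability was then read by CCK-8.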

MDA-MB-231 [6] = assay: Induction of apoptosis in human MDA-MB-231 cells assessed as late apoptotic cells at 1 uM after 48 hrs by Annexin-V-FITC/propidium iodide staining based flow cytometric analysis (Rvb =3.05%); assay type: functional
[7] = Induction of apoptosis in human MDA231-LM2-4175 cells assessed as viable cells at 1 uM after 48 hrs by Annexin-V-FITC/propidium iodide staining based flow cytometric analysis (reference value: 94.4%); assay type: functional; settings: read-out: Activity
MDA-MB-468 = assay: Induction of apoptosis in human MDA-MB-468 cells assessed as necrotic cells at 3 uM after 48 hrs by Annexin-V-FITC/propidium iodide staining based flow cytometric analysis (reference value: 0.240%); assay type: functional
MDA-MB-231 [8] = assay: Induction of apoptosis in human MDA-MB-231 cells assessed as increase in caspase-7 cleavage at 3 uM after 48 hrs by Western blot analysis; assay type: functional, cell-based
Method in brief: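 Cells were treated with vehicle (0.1% DMSO) or compound, then analysed by western blot of RIPA lysates (20–50 μg protein, SDS-PAGE, PVDF) for PARP and cleaved caspase-7, with β-actin as loading control. Three independent experiments.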

[9] = Half life in Sprague-Dawley rat at 10 mg/kg, po measured up to 24 hrs by LC-MS/MS analysis; assay type: ADME, organism-based; settings: in vivo
Method in brief: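 Male SD rats given a single oral dose of 10 mg/kg in DMSO/0.5% HPMC (5/95, v/v). Blood was drawn at 0.25, 0.5, 1, 2, 4, 8 and 24 h, and plasma was analysed by LC-MS/MS on a BEH phenyl column with a formic acid water/acetonitrile mobile phase.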

[10] = Toxicity in mouse xenografted with human MDA-MB-231-4175 cells assessed as morphological change in spleen at 5 to 15 mg/kg, […] once daily for 20 days by HE staining based assay; assay type: organism-based; settings: in vivo, iv, 480 h, dose 5-15 mg/kg, time 20 day
Method in brief: (§2)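 Female NOD-SCID mice aged 4–5 weeks, given 2×10^6–3×10^6 MDA-MB-231-4175 cells subcutaneously in the flank. At about 100 mm³ tumour volume, randomised n=6/group: vehicle (PBS with 15% Cremophor EL), 5 or 15 mg/kg intraperitoneally daily. Killed at day 20; heart, liver, spleen, lung and kidney collected for morphological examination.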

[11] = Toxicity in NOD/SCID mouse xenografted with patient-derived breast cancer cells assessed as morphological change in heart at 5 to 15 mg/kg, […] once daily for 20 days by HE staining based assay; assay type: organism-based; settings: in vivo, iv, dose 5-15 mg/kg, time 20 day
Method in brief: as §2, with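 “implanted” for “aged 4–5 weeks, given 2×10^6–3×10^6 MDA-MB-231-4175 cells”, “flank with about 2 mm³ TNBC PDX fragments.” for “flank.”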

Structure (SMILES): O=C(Cc1c(-c2ccccc2)nc2ccccn12)Nc1ccc2c(c1)S(=O)(=O)C=C2
- CLH [1]: 87 mL/min/g
- inhibition [2]: inactive
- inhibition [3]: Active
- IC50 [4]: 2500 nM
- IC50 (MCF7): 7.22 µM
- Activity (MDA-MB-231 [5]): inactive
- Activity (MDA-MB-231 [6]): 7.54%
- viability at 1 µM [7]: 88.7%
- Activity (MDA-MB-468): 1.33%
- Activity (MDA-MB-231 [8]): Active
- half-life [9]: 87.6 min
- Activity [10]: Non-Toxic
- Activity [11]: Non-Toxic
